What was measured:
[1] = tested on: MCF7; test: Antiproliferative activity against human MCF7 cells expressing estrogen receptor incubated with 0.06 nM of estradiol and 0.07 nM of testosterone after 48 hrs by sulforhodamine B assay in presence of fetal bovine serum and NuSerum; format: functional; settings: MCF7, 48 h
Procedure, shortened: (§1)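 Sulforhodamine B growth assay with 48 h agent exposure at 37 °C in 5% CO2. Seeding densities were preset to give exponential growth with final OD below 2.0. Percent growth was taken from OD versus matched vehicle-only (0.25% DMSO) controls. GI50 came from a Hill equation fit, with values averaging eight sets of duplicate wells across a concentration range.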

[2] = tested on: PC-3; test: Antiproliferative activity against androgen receptor-deficient human PC3 cells incubated with 0.6 nM of estradiol and 0.7 nM of testosterone after 48 hrs by sulforhodamine B assay; format: functional; settings: PC-3, 48 h; procedure, shortened: as §1
[3] = tested on: MCF-12A; test: Antiproliferative activity against estrogen receptor-deficient human MCF12A cells incubated with 100 nM of estradiol and […] of testosterone after 48 hrs by sulforhodamine B assay in presence of fetal bovine serum and NuSerum
[4] = tested on: DU-145; test: Antiproliferative activity against androgen receptor-deficient human DU145 cells incubated with 0.6 nM of estradiol and 0.7 nM of testosterone after 48 hrs by sulforhodamine B assay; format: functional; settings: DU-145, 48 h; procedure, shortened: as §1
[5] = tested on: MCF-12A; test: Antiproliferative activity against estrogen receptor-deficient human MCF12A cells incubated with 0.003 nM of estradiol and 0.01 nM of testosterone after 48 hrs by sulforhodamine B assay in presence of 5% fetal bovine serum; format: functional
Procedure, shortened: (§2)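 Low-E2 condition: MCF7 and NCI-ADR-RES cells were precultured at least 4 days in RPMI with 5% FBS and no NuSerum, then seeded in it at 3500 and 6000 cpw. MCF12A cells were seeded at 1600 cpw in their maintenance medium (DMEM/F-12 with insulin, hydrocortisone, EGF, cholera toxin, 5% FBS). Agents were added in 5% FBS RPMI. After 48 h, growth was read by sulforhodamine B OD versus 0.25% DMSO controls, with GI50 from a Hill fit.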

[6] = tested on: MCF7; test: Antiproliferative activity against human MCF7 cells expressing estrogen receptor incubated with 100 nM of estradiol and 0.07 nM of testosterone after 48 hrs by sulforhodamine B assay in presence of fetal bovine serum and NuSerum; format: functional; settings: MCF7, 48 h
Procedure, shortened: (§3)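 High-E2 condition: cells were seeded as for the intermediate-E2 tests. Agents were added in 5% FBS/5% NuSerum medium with E2 added to give 100 nM final during exposure. After 48 h at 37 °C in 5% CO2, sulforhodamine B staining gave percent of matched 0.25% DMSO vehicle-control growth. GI50 came from a Hill equation fit, averaging eight sets of duplicate wells.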

[7] = Antiproliferative activity against estrogen receptor-deficient human NCI-ADR-RES cells incubated with 100 nM of estradiol and 0.07 nM of testosterone after 48 hrs by sulforhodamine B assay in presence of fetal bovine serum and NuSerum; format: functional; procedure, shortened: as §3
[8] = Antiproliferative activity against estrogen receptor-deficient human NCI-ADR-RES cells incubated with 0.003 nM of estradiol and 0.01 nM of testosterone after 48 hrs by sulforhodamine B assay in presence of 5% fetal bovine serum; format: functional; procedure, shortened: as §2
[9] = tested on: MCF-12A; test: Antiproliferative activity against estrogen receptor-deficient human MCF12A cells incubated with 0.06 nM of estradiol and 0.07 nM of testosterone after 48 hrs by sulforhodamine B assay in presence of fetal bovine serum and NuSerum; format: functional; procedure, shortened: as §1
[10] = tested on: MCF7; test: Antiproliferative activity against human MCF7 cells expressing estrogen receptor incubated with 0.003 nM of estradiol and 0.01 nM of testosterone after 48 hrs by sulforhodamine B assay in presence of 5% fetal bovine serum; format: functional; settings: MCF7, 48 h; procedure, shortened: as §2
[11] = Antiproliferative activity against estrogen receptor-deficient human NCI-ADR-RES cells incubated with 0.06 nM of estradiol and 0.07 nM of testosterone after 48 hrs by sulforhodamine B assay in presence of fetal bovine serum and NuSerum; format: functional; procedure, shortened: as §1
[12] = tested on: LNCaP; test: Antiproliferative activity against human LNCAP cells expressing androgen receptor incubated with 0.6 nM of estradiol and 0.7 nM of testosterone after 48 hrs by sulforhodamine B assay; format: functional; procedure, shortened: as §1

Row | Structure (SMILES) | GI50 [1] [µM] | GI50 [2] [µM] | GI50 [4] [µM] | GI50 [6] [µM] | GI50 [10] [µM] | GI50 [12] [µM] | GI50 [3] [µM] | GI50 [5] [µM] | GI50 [7] [µM] | GI50 [8] [µM] | GI50 [9] [µM] | GI50 [11] [µM]
1 | CC1(C)C=Cc2c(ccc3c2OCC2(O)c4ccc(O)cc4OC32)O1 (racemic) | 20 | 32.4 | 29.5 | 18.2 | 17.4 | 12.9 | 51.3 | 47.9 | 45.7 | 41.7 | 45.7 | 37.2
2 | CCC(=C(c1ccc(O)cc1)c1ccc(OCCN(C)C)cc1)c1ccccc1 | 1.91 | 7.59 | 10.7 | 3.47 | 1.41 | 8.32 | 3.24 | 3.31 | 7.76 | 4.47 | 3.89 | 6.17
3 | CC1(C)C=Cc2c(ccc3c2OC[C@]2(O)c4ccc(O)cc4O[C@H]32)O1 | 24 | 47.9 | 57.5 | 21.4 | 22.9 | 27.5 | 46.8 | 38 | 30.2 | 42.7 | 38.9 | 44.7
4 | C[C@]12CC[C@@H]3c4ccc(O)cc4C[C@@H](CCCCCCCCC[S+]([O-])CCCC(F)(F)C(F)(F)F)[C@H]3[C@@H]1CC[C@@H]2O (some centres undefined) [FULVESTRANT] | 158 | > 100 | > 100 | 794 | < 0.01 | 398 | > 100 | > 100 | > 100 | > 100 | > 100 | > 100

The next lines start with results.

Row | GI50 [1] [µM] | GI50 [2] [µM] | GI50 [4] [µM] | GI50 [6] [µM] | GI50 [10] [µM] | GI50 [12] [µM] | Structure (SMILES) | GI50 [3] [µM] | GI50 [5] [µM] | GI50 [7] [µM] | GI50 [8] [µM] | GI50 [9] [µM] | GI50 [11] [µM]
5 | 2.95 | 11 | 13.8 | 5.62 | 2.29 | 10 | CC/C(=C(\c1ccccc1)c1ccc(OCCN(C)C)cc1)c1ccccc1 [TAMOXIFEN] | 5.75 | 5.75 | 11.5 | 5.75 | 6.92 | 9.55
6 | 13.8 | 30.9 | 36.3 | 15.1 | 13.2 | 11.5 | CC1(C)C=Cc2c(ccc3c2OC[C@@]2(O)c4ccc(O)cc4O[C@@H]32)O1 [GLYCEOLLIN I] | 38 | 33.1 | 29.5 | 24.5 | 27.5 | 30.2
7 | 45.7 | 42.7 | 50.1 | 52.5 | 61.7 | 38.9 | O=c1c(-c2ccc(O)cc2)coc2cc(O)cc(O)c12 [GENISTEIN] | 30.2 | 32.4 | 26.9 | 32.4 | 21.9 | 17
